# Most compounds without a hit are left out; they make up all but 2% or so of the library.
# CDK5 p35 inh – inhibitors of human CDK5/p35 kinase, primary screen, biochemical, single concentration. Cyclin-dependent kinase 5 (Homo sapiens) + Cyclin-dependent kinase 5 activator 1 (Homo …. 330,000 tested, 0.01% active. inhibition, % at 10 µM. Recombinant CDK5/p35, ADP-Glo luminescence, 60 min. AID 488839, 2010;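 active = highest replicate inhibition of at least 50% and at least 75% of replicates reaching 50%; inconclusive = only one of the two criteria met; inactive = both criteria failed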;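 also: plate controls were DMSO neutral control for no effect and GW8510 at 10 µM for full effect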
# SR-BI DiI inh – inhibitors of SR-BI mediated HDL lipid uptake, primary screen, ldlA[mSR-BI] cells, fluorescence, single point | inhibition, % at 12.5 µM | ldlA[mSR-BI] CHO cells, DiI-HDL uptake fluorescence, 3 h | Scavenger receptor class B member 1 (Mus musculus), Q61009 | 320,000 tested, 0.96% active | AID 488896, 2010;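 active = mean replicate inhibition of at least 70% and a set share of replicates each scoring 70 or more; inconclusive = meets just one of the two criteria; inactive = fails both criteria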;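 also: 0% = median of neutral control wells and 100% = median of positive control wells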
# SR-BI uptake up – activators of SR-BI mediated DiI-HDL uptake, primary screen, ldlA[mSR-BI] CHO cells, DiI fluorescence; AID 504775, 2011; activation, % at 12.5 µM; 3 h; 100 = double the neutral-control signal; 320,000 tested, 0.096% active;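 active = mean replicate activation of at least 60% and every replicate at or above 60%; inconclusive = mean or all-replicate condition met, but not both; inactive = mean below 60% and not all replicates reaching 60%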;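 also: 0% = median plate neutral-control signal and 100% = twice that signal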
#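 Material: SR-BI-overexpressing, LDLR-lacking CHO cells | Dosing: Single compound concentration, delivered by pin transfer | Probe or stimulus: Labelled HDL, 10 µg/mL | Signal: Bottom-read cell fluorescence after medium removal, ex 550/em 595 nm | Schedule: 3 h, 37 °C | Evaluation: HDL uptake via cellular fluorescence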
# dFosB act-1 – activators of delta FosB homodimer, primary screen, biochemical, fluorescence polarization, TAMRA-CDK5 oligo, single point; activation, % at 25 µM; Protein FosB (Mus musculus), P13346; purified delta FosB; percent of positive-control signal above neutral wells; 340,000 tested, 0.99% active;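 active = mean activation above about 17%, with every replicate also reaching it, limit read from the data, passing the limit was not always enough; inconclusive = only one of the two conditions met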
# Target sequence (P13346 whole entry, looked up): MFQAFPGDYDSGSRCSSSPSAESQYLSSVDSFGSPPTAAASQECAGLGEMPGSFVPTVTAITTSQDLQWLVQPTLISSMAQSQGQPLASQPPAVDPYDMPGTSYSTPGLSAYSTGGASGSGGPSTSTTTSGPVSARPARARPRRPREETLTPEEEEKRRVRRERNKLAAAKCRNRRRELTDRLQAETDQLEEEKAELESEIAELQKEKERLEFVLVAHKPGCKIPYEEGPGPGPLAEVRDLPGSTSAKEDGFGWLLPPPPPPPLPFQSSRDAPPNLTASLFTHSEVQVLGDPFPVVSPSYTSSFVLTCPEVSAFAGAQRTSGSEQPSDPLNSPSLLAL
# dFosB act-2 – activators of mouse delta FosB DNA binding, confirmation, biochemical, fluorescence polarization, TAMRA-CDK5 oligo, cherry-picked samples; shares compounds with dFosB act-1; purified delta FosB; normalised: neutral wells 0, positive control 100; activation, % at 24.9 µM; 2,400 tested, under 10 active;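 active = highest replicate activation at or above 34% and every replicate reaching that threshold; inconclusive = meets only one of the two criteria; inactive = meets neither criterion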;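 also: higher polarization means more probe DNA bound by delta FosB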
# * hit, by the source's call; ? = inconclusive; · = no result given.
SMILES,CDK5 p35 inh,SR-BI DiI inh,SR-BI uptake up,dFosB act-1,dFosB act-2
Cc1[nH]c(C)c(S(=O)(=O)NCc2ccc(OC(C)C)cc2)c1C(=O)N1CCCC1,-2,-3,3,0,·
CCCCc1nnc(NC(=O)CCS(=O)(=O)c2ccc(Cl)cc2)s1,-1,-7,7,24*,2
COc1ccc(C(=O)c2sc(NC(C)C)nc2N)cc1OC,-3,3,-3,-3,·
Cc1ccc(S(=O)(=O)N2CCN(C(=O)COC(=O)/C=C/c3ccc([N+](=O)[O-])cc3)CC2)c(C)c1,1,-5,5,24*,-3
Nc1nc(SCC(=O)NCc2ccc(F)cc2)[nH]c(=O)c1NC(=O)c1ccc(Cl)cc1,-1,-9,9,33*,5
O=C(CN1C(=O)NC2(CCCCCC2)C1=O)Nc1ccc(Cl)cc1Cl,0,7,-7,1,·
O=C(c1cc2cc(F)ccc2[nH]1)N1CCCC(Nc2ccc(F)cc2)C1 (stereo not drawn),-3,-1,1,-7,·
Cc1cccc(NC(=O)NNC(=O)COc2ccc([N+](=O)[O-])cc2)c1C,0,-17,17,31*,3
O=C(NCCC1=CCCCC1)C1CCC(CNc2nc(=S)[nH]c3ccccc23)CC1 (stereo not drawn),0,7,-7,23*,2
COc1ccc(-c2cc3nc4ccccc4n3c(N)c2C#N)cc1,0,·,·,19*,6
COc1ccc(OC)c(-c2cc(C(=O)Nc3c(C)nn(Cc4ccccc4)c3C)no2)c1,-1,53,-53,-4,·
O=C(Nc1ccccc1C(=O)NCCc1ccc(O)cc1)c1ccco1,-1,23,-23,-16,·
CC(C(=O)Nc1nc(-c2ccc(F)c(F)c2)cs1)N1C(=O)C2CC=CCC2C1=O (stereo not drawn),-2,34,-34,0,·
COc1cc2[nH]c(C(=O)N3CCc4ccccc43)cc2c(OC)c1OC,-3,·,·,-12,·
CC1CC(C)CN(C(=S)SCc2nc(N)nc(Nc3ccccc3)n2)C1 (stereo not drawn),1,2,-2,38*,3
COc1ccccc1OCCNC(=O)Cc1ccc(S(=O)(=O)N2CCOCC2)s1,1,-3,3,-4,·
N#Cc1c(SCC(=O)Nc2ccccc2)nsc1SCC(=O)Nc1ccccc1,1,-14,14,25*,0
C/C(CC(=O)Nc1ccc(Cl)c(C(F)(F)F)c1)=N\NC(=O)c1ccccc1O,0,17,-17,-7,·
O=C(CCN1C(=O)/C(=C/c2ccc(F)cc2)SC1=S)NC1C=CS(=O)(=O)C1 (stereo not drawn),0,26,-26,-5,·
COc1ccc(-c2ccccc2[C@H]2[C@@H]3C=CC[C@@H](C)[C@@H]3C(=O)N2Cc2ccccc2)cc1,-1,4,-4,-5,·
O=C(Oc1ccc(/C=N/NC(=O)c2ccccn2)cc1)c1cccc(Br)c1,3,8,-8,19*,4
CSCCC(NC(=O)c1ccccc1)C(=O)NNC(=O)c1csc(N2CCOCC2)n1 (stereo not drawn),-2,10,-10,-5,·
Cc1ccsc1C(=O)NNC(=O)Nc1ccc(Cl)c(Cl)c1,1,12,-12,25*,0
O=C(O)CN1C(=O)C(=O)N(Cc2ccc(Cl)cc2Cl)C1=O,-1,10,-10,6,·
Cc1onc(-c2c(F)cccc2Cl)c1C(=O)Nc1ccc(Cl)c(S(=O)(=O)N(C)C)c1,-1,29,-29,-3,·
SMILES,CDK5 p35 inh,SR-BI DiI inh,SR-BI uptake up,dFosB act-1,dFosB act-2
CCOC(=O)c1cnc(SCc2nc(N)nc(Nc3ccc(F)cc3)n2)nc1N,4,29,-29,?,·
CCOc1ccc(-n2nc3ccc(NC(=O)c4ccc5c(c4)OCCO5)cc3n2)cc1,2,67,-67,99*,-10
COc1ccc(C(=O)Nc2ccc(NC(=O)c3ccco3)cc2)cc1,0,·,·,51*,1
CC(C)Oc1ccccc1/C=N/NC(=O)c1ccc(F)cc1,1,63,-63,-2,·
O=C(NCCC1=CCCCC1)C1CCC(CNS(=O)(=O)c2ccccc2)CC1 (stereo not drawn),-1,26,-26,-2,·
Cc1c(C(=O)OCC(=O)NCc2ccco2)oc2ccccc12,0,9,-9,0,·
Oc1ccc(C[C@H]2CNC(=S)N2CC2CCCN2C[C@H](Cc2ccc(O)cc2)N2C[C@H](Cc3ccccc3)N(CCc3ccccc3)C2=S)cc1 (stereo partly drawn),0,-6,6,65*,6
Nc1nc(Nc2ccccc2)nc(NCc2ccco2)c1[N+](=O)[O-],0,25,-25,27*,4
COc1ccc(-c2csc(NC(=S)NC(=O)c3ccco3)n2)cc1,-1,4,-4,47*,-4
COc1ccc2cc(CN(CC3COCCO3)S(=O)(=O)c3ccc(Cl)cc3)c(=O)[nH]c2c1 (stereo not drawn),-7,-284,?,39*,-1
COc1cccc(NC(=O)Cn2nnc(C(=O)NCCc3ccccc3)c2N)c1,1,16,-16,37*,3
CN(C)C(CNC(=O)C1CCN(S(=O)(=O)c2cccc(Cl)c2Cl)CC1)c1ccccc1 (stereo not drawn),0,5,-5,-8,·
CC(C)c1nc(SCC(=O)Nc2ccc3c(c2)OCCO3)c2c(=O)n(C)c(=O)n(C)c2n1,1,-5,5,24*,8
Fc1ccc(Nc2nc(-c3ccncc3)nc3ccccc23)cc1F,2,59,-59,89*,2
N#C/C(=C\c1cn(Cc2cccc(F)c2)c2ccccc12)C(=O)NCc1ccco1,0,38,-38,37*,5
O=[N+]([O-])c1ccc(/C=N/NC2=NS(=O)(=O)c3ccccc32)cc1,1,-24,24,-7,·
COc1cccc(-c2c(C(=O)N/N=C/c3ccsc3)nnn2-c2nonc2N)c1,·,13,-13,20*,2
COc1c(C)cc(C(=O)C2CCCN(S(=O)(=O)N(C)C)C2)cc1C (stereo not drawn),-1,10,-10,-3,·
CCc1ccccc1NC(=O)CCc1nc(-c2ccc(C)cc2)no1,-3,-15,15,21*,8
CC(=O)NC(=S)Nc1ccc(NC(=O)COc2ccc(Cl)cc2Cl)cc1,0,32,-32,73*,-7
C#CCOCCOCCOCCNc1nc(N2CCN(C(=O)[C@H](CCCN=C(N)N)n3cc(C(N)[C@@H](C)CC)nn3)CC2)nc(N2CCN(C(=O)[C@H](CCCCN)n3cc([C@@H](N)[C@H](C)CC)nn3)CC2)n1 (stereo partly drawn),-2,6,-6,36*,0
CC1=NS(=O)(=O)NC(C)(C)C1,0,8,-8,-5,·
O=C(Nc1ccc(F)cc1F)NC1CCCCCCC1,1,-35,35,-9,·
Cc1nn(Cc2ccc(Cl)cc2)c(C)c1NC(=O)c1cc(-c2ccc3c(c2)OCO3)on1,1,27,-27,58*,7

# Compound activity: PubChem BioAssay, Broad Institute
